Assay [1] is filed under the species Mus musculus. Particulars: Swiss Albino, 5 mg/kg.
Assay [2] relates to Rattus norvegicus. Put plainly: Effect on lower lip retraction in Wistar rat at 20 mg/kg. The class given is functional. The essentials: (§1)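 Male Wistar rats (290–310 g) dosed ip in 1% Tween 80 (2 ml/kg), caged singly; lower lip retraction scored 15, 30 and 45 min after dosing as 0 (incisors not visible), 0.5 (partly) or 1 (completely visible), totals up to 3 per rat. n = 6 per group; one-way ANOVA followed by Dunnett's test.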

Assay [3] relates to Rattus norvegicus. Put plainly: Effect on 8-OH-DPAT-induced lower lip retraction in Wistar rat at 20 mg/kg. It is filed as functional.
The species entered for assay [4] is Mus musculus. The following applies: Swiss Albino, 5 mg/kg. The source holds these as a separate data set.
The species named for assay [5] is Mus musculus. The following applies: Swiss Albino, 5 mg/kg. The source holds these as a separate data set.
The nature of assay [6]: Displacement of [3H]prazosin from adrenergic alpha1 receptor in rat cortical membranes. The class given is cell membranes, Membrane. In a few lines:
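Rat cortical membranes with [3H]-prazosin; phentolamine defines nonspecific binding. 7–9 drug concentrations in triplicate, at least three separate experiments; stopped by GF/B filtration with three ice-cold buffer washes, bound radioactivity by liquid scintillation counting; Ki from non-linear regression and Cheng-Prusoff equation.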
A general note: In a radioligand displacement assay an active substance lowers the binding of a labelled ligand.

Assay [7] is filed under the species Mus musculus. Particulars: Swiss Albino, 5 mg/kg. This is another data set of the same source.
For assay [8], the species on record is Mus musculus. Particulars: Swiss Albino, 2.5 mg/kg.
The target in assay [9] is 5-hydroxytryptamine receptor 7 (Homo sapiens, UniProt P34969). Put plainly: Displacement of [3H]5-CT from human 5HT7 expressed in HEK293 cells. It is filed as cell-based. In a few lines:
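HEK293 cells stably transfected with human 5-HT7(b) cDNA; membranes (10 µg protein) incubated 1 h at 37 °C in 50 mM Tris-HCl pH 7.4 with 4 mM MgCl2, 0.1 mM pargyline, 0.1% ascorbic acid, 0.5 nM [3H]-5-CT and 7–9 test concentrations in triplicate; 10 µM 5-HT defines nonspecific binding. GF/B filtration, scintillation counting; Ki via Cheng-Prusoff from ≥3 experiments.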

The species named for assay [10] is Mus musculus. The following applies: Swiss Albino, 2.5 mg/kg. This is another data set of the same source.
In assay [11] the test system is Rattus norvegicus. Put plainly: Effect on 8-OH-DPAT-induced lower lip retraction in Wistar rat at 10 mg/kg. The class given is functional.
The species entered for assay [12] is Mus musculus. The following applies: Swiss Albino, 2.5 mg/kg. This is another data set of the same source.
The subject of assay [13] is Rattus norvegicus. The assay can be described thus: Effect on lower lip retraction in Wistar rat at 5 mg/kg. It is filed as functional. In a few lines:
as §1

The test system of assay [14] is Rattus norvegicus. Put plainly: Effect on lower lip retraction in Wistar rat at 10 mg/kg. The class given is functional. The essentials:
as §1

Assay [15] relates to Rattus norvegicus. Put plainly: Effect on 8-OH-DPAT-induced lower lip retraction in Wistar rat at 5 mg/kg. The class given is functional.
The species entered for assay [16] is Mus musculus. The following applies: Swiss Albino, 5 mg/kg. The source holds these as a separate data set.
Assay [17] is filed under the species Mus musculus. Particulars: Swiss Albino, 2.5 mg/kg. This is another data set of the same source.
The next assay has as its target D(2) dopamine receptor (Rattus norvegicus, UniProt P61169). The assay can be described thus: Displacement of [3H]spiperone from dopamine D2 receptor in rat striatal membranes. It is filed as cell membranes, Membrane. In a few lines: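 Competition binding on rat striatal membranes using [3H]-spiperone, butaclamol for nonspecific binding; filtration through GF/B filters and scintillation counting. Run at two compound concentrations, each in triplicate, and affinity expressed as estimated Ki.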

The target of assay [18] is T1, 5-hydroxytryptamine receptor 1A (Rattus norvegicus, UniProt P19327).
T1 sequence (P19327 whole entry): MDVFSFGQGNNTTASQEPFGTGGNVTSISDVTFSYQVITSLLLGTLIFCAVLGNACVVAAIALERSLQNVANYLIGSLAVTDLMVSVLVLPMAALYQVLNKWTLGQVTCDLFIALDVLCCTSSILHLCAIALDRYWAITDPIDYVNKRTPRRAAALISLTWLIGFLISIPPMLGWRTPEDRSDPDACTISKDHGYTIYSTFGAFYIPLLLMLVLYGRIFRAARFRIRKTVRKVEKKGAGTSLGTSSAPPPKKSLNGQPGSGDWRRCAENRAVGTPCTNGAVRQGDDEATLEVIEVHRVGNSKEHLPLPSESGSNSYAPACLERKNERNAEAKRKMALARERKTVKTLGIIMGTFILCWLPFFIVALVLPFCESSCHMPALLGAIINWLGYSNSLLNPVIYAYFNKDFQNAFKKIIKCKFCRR
The assay can be described thus: Displacement of [3H]8-OH-DPAT from 5HT1A in rat hippocampal membranes. It is filed as cell membranes, Hippocampus, Membrane. In a few lines:
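Rat hippocampal membranes, [3H]-8-OH-DPAT as radioligand, 5-HT defining nonspecific binding. 7–9 drug concentrations run in triplicate, at least three separate experiments. Filtration through GF/B filters with three ice-cold buffer washes, scintillation counting. Ki from non-linear regression of binding isotherms via Cheng-Prusoff equation.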

For assay [19], the species on record is Mus musculus. The following applies: Swiss Albino, 5 mg/kg. The source holds these as a separate data set.
For assay [20], the species on record is Mus musculus. The following applies: Swiss Albino, 10 mg/kg.
For assay [21], the species on record is Mus musculus. Particulars: Swiss Albino, 10 mg/kg. The source holds these as a separate data set.
The species entered for assay [22] is Mus musculus. Particulars: Swiss Albino, 10 mg/kg. This is another data set of the same source.
For assay [23], the species on record is Mus musculus. The following applies: Swiss Albino, 20 mg/kg.
Assay [24] is filed under the species Mus musculus. Particulars: Swiss Albino, 10 mg/kg. The source holds these as a separate data set.
The species entered for assay [25] is Mus musculus. Particulars: Swiss Albino, 20 mg/kg. This is another data set of the same source.
The species entered for assay [26] is Mus musculus. The following applies: Swiss Albino, 10 mg/kg. The source holds these as a separate data set.
Assay [27] concerns Rattus norvegicus. Put plainly: Effect on 8-OH-DPAT-induced lower lip retraction in Wistar rat at 2.5 mg/kg. The class given is functional.
The species named for assay [28] is Mus musculus. The following applies: Swiss Albino, 20 mg/kg. This is another data set of the same source.
The species entered for assay [29] is Mus musculus. The following applies: Swiss Albino, 20 mg/kg. This is another data set of the same source.
Assay [30] is filed under the species Mus musculus. The following applies: Swiss Albino, 20 mg/kg. The source holds these as a separate data set.
Assay [31] relates to Rattus norvegicus. Put plainly: Effect on lower lip retraction in Wistar rat at 2.5 mg/kg. The class given is functional. In a few lines: as §1
The species named for assay [32] is Mus musculus. Particulars: Swiss Albino, 10 mg/kg. The source holds these as a separate data set.
The species entered for assay [33] is Mus musculus. Particulars: Swiss Albino, 10 mg/kg. The source holds these as a separate data set.

Where only a bound is given, the exact number is not on record here.

Broadly, the Ki is the equilibrium dissociation constant of an inhibitor or competing ligand from its target. The low end stands for a stronger hold on the target, the high end for a looser hold on the target.

Sequence of 5-hydroxytryptamine receptor 7 (P34969 whole entry): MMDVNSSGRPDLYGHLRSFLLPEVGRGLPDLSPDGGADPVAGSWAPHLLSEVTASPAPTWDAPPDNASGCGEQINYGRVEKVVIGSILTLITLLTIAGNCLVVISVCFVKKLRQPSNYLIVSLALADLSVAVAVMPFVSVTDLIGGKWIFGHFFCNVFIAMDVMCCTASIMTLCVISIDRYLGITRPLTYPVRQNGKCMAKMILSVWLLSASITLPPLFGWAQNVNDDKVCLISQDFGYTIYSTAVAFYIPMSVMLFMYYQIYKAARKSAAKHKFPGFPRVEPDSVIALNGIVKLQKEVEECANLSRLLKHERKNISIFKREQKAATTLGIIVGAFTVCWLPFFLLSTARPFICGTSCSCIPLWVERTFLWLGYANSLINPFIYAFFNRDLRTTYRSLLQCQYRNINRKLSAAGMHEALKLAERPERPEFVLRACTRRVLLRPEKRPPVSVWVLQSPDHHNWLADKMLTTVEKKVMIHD
Sequence of D(2) dopamine receptor (P61169 whole entry): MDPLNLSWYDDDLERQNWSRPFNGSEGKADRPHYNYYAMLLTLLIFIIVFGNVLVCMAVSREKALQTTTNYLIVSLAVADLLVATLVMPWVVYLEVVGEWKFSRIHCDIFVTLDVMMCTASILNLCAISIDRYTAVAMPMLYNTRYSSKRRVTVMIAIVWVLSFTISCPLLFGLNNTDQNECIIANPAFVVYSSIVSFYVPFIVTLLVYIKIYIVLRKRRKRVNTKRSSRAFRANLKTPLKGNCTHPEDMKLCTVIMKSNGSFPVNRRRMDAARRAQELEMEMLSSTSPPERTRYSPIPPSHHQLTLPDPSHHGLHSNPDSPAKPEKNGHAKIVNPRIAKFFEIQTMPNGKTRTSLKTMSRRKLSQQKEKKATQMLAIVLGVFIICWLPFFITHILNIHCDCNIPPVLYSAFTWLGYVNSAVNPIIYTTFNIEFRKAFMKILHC

Turning to `O=C1C2=C(CCCC2)C(=O)N1C1CCC(N2CCN(c3cccc(C(F)(F)F)c3)CC2)CC1` (stereo not drawn), the deltaT is -0.3 °C in the assay filed under Mus musculus [1]; -0.7 °C in the assay filed under Mus musculus [4]; -1.2 °C in the assay listed under Mus musculus [5]; 0.2 °C in the assay filed under Mus musculus [7]; -0.4 °C in the assay listed under Mus musculus [8]; -0.5 °C in the assay filed under Mus musculus [10]. Besides, the deltaT is 0.1 °C in the assay listed under Mus musculus [12], -1.4 °C in the assay filed under Mus musculus [16], -0.4 °C in the assay listed under Mus musculus [17] and 0.1 °C in the assay filed under Mus musculus [19]. In addition, the Activity in the assay with Rattus norvegicus [2] was 2; with Rattus norvegicus [3] it was 1.8; in the assay with Rattus norvegicus [11], 1.9; with Rattus norvegicus [13] it was 1.8; in the assay on Rattus norvegicus [14], 2; in the assay on Rattus norvegicus [15], 2.5. Moreover, the inhibition constant Ki is 4 nM in [6], above 5000 nM in assay [9], 2640 nM at D(2) dopamine receptor and 0.3 nM in [18].

Turning to `O=C1C2=C(CCCC2)C(=O)N1CCCCN1CCN(c2cccc(C(F)(F)F)c2)CC1`, the deltaT is 0 °C in the assay filed under Mus musculus [20]; 0 °C in the assay filed under Mus musculus [21]; 0.2 °C in the assay listed under Mus musculus [22]; -1.1 °C in the assay listed under Mus musculus [23]; 0 °C in the assay filed under Mus musculus [24]; -1.3 °C in the assay filed under Mus musculus [25]. Also, the deltaT in the assay listed under Mus musculus [26] was -0.2 °C; in the assay listed under Mus musculus [28], -0.6 °C; in the assay filed under Mus musculus [29], -1.3 °C; in the assay listed under Mus musculus [30], -1.8 °C. Besides, the Ki in assay [6] was 30 nM; in assay [9] it was 134 nM; at D(2) dopamine receptor, above 5000 nM; in assay [18], 5.9 nM. Also, the Activity in the assay with Rattus norvegicus [11] came to 1.1; with Rattus norvegicus [13], 2.2; with Rattus norvegicus [14], 2.2; in the assay with Rattus norvegicus [15], 1.5; with Rattus norvegicus [27], 2.3; in the assay on Rattus norvegicus [31], 1.9.

Turning to `O=C1C2CC=CCC2C(=O)N1C1CCC(N2CCN(c3cccc(C(F)(F)F)c3)CC2)CC1` (stereo not drawn), the deltaT is -1 °C in the assay filed under Mus musculus [20]; -0.1 °C in the assay listed under Mus musculus [1]; -0.4 °C in the assay filed under Mus musculus [4]; -0.7 °C in the assay listed under Mus musculus [5]; -0.5 °C in the assay listed under Mus musculus [32]; -1.1 °C in the assay filed under Mus musculus [21]. For the same molecule, the deltaT in the assay listed under Mus musculus [22] is -1.7 °C; in the assay listed under Mus musculus [24], -1.3 °C; in the assay listed under Mus musculus [16], -0.4 °C; in the assay listed under Mus musculus [33], -0.3 °C. Further, the Activity came to 1.3 in the assay on Rattus norvegicus [2], 1.9 in the assay with Rattus norvegicus [3], 2.1 in the assay on Rattus norvegicus [11] and 0.7 in the assay with Rattus norvegicus [14]. The inhibition constant Ki in assay [6] came out at 43 nM; in [9] it was 335 nM; at D(2) dopamine receptor it was 4680 nM; in [18], 1.5 nM.

Source of the values: ChEMBL document CHEMBL1139831, “The influence of modifications in imide fragment structure on 5-HT(1A) and 5-HT(7) receptor affinity and in vivo pharmacological properties of some new 1-(m-trifluoromethylphenyl)piperazines” (Bioorg Med Chem, 2007).
